Converted amounts (≈) assume the structure as drawn.
How the values were obtained:
[1] = system: Mycobacterium tuberculosis; test: Antitubercular activity against Mycobacterium tuberculosis H37Rv after 9 days by resazurin reduction assay; assay type: functional; settings: 216 h
[2] = system: PBMC; test: Cytotoxicity against human PBMC after 72 hrs by Alamar blue assay; assay type: cell-based
How it was run: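 Human peripheral blood mononuclear cells; compounds (0.048–25) in DMSO (0.1%) added 24 h after plating, then 72 h exposure. Alamar Blue absorbance read at 570 and 595 nm, medium-alone blank subtracted at each wavelength; effect expressed as percentage of control absorbance; IC50 derived.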

Structure (SMILES): CC(C)CCC1=C(O)C(=O)c2ccccc2C1=O
- MIC [1]: 205 µM (≈ 50.1 µg/mL)
- IC50 [2]: > 102 µM

Structure (SMILES): CC(C)CC1=C(O)C(=O)c2ccccc2C1=O
- MIC [1]: 217 µM (≈ 50.1 µg/mL)
- IC50 [2]: 93.5 µM

Structure (SMILES): CC(C)CC1=C(O)C(=O)C2=C(CCCC2)C1=O
- MIC [1]: 107 µM (≈ 25 µg/mL)
- IC50 [2]: 64.2 µM

Structure (SMILES): CCCC1=C(O)C(=O)c2ccccc2C1=O
- MIC [1]: 462 µM (≈ 100 µg/mL)
- IC50 [2]: 97.8 µM

Structure (SMILES): CCCC1=C(O)C(=O)C2=C(CCCC2)C1=O
- MIC [1]: 227 µM (≈ 50 µg/mL)
- IC50 [2]: 89.1 µM

Structure (SMILES): CC(C)=CCC1=C(OC2(CC=C(C)C)C(=O)c3ccccc3-c3nc4ccccc4nc32)C(=O)c2ccccc2C1=O (centres undefined)
- MIC [1]: > 180 µM
- IC50 [2]: > 45.1 µM

Structure (SMILES): CC(C)CCc1c2[nH]c3ccccc3nc-2c2ccccc2c1=O
- MIC [1]: 19.8 µM (≈ 6.26 µg/mL)
- IC50 [2]: 45.1 µM

Structure (SMILES): CC(C)CCc1c2[nH]c3ccccc3nc-2c2c(c1=O)CCCC2
- MIC [1]: 9.75 µM (≈ 3.12 µg/mL)
- IC50 [2]: > 78 µM

Structure (SMILES): CC(C)CCC1=C(OC2(CCC(C)C)C(=O)c3ccccc3-c3nc4ccccc4nc32)C(=O)c2ccccc2C1=O (centres undefined)
- MIC [1]: > 179 µM
- IC50 [2]: > 44.7 µM

Structure (SMILES): CC(C)CCC1=C(OC2(CCC(C)C)C(=O)C3=C(CCCC3)c3nc4ccccc4nc32)C(=O)C2=C(CCCC2)C1=O (centres undefined)
- MIC [1]: 176 µM (≈ 100 µg/mL)
- IC50 [2]: > 44.9 µM

Structure (SMILES): CC(C)=Cc1c2[nH]c3ccccc3nc-2c2ccccc2c1=O
- MIC [1]: 83.3 µM (≈ 25 µg/mL)
- IC50 [2]: 62 µM

Structure (SMILES): CC(C)Cc1c2[nH]c3ccccc3nc-2c2ccccc2c1=O
- MIC [1]: > 331 µM
- IC50 [2]: > 82.7 µM

Structure (SMILES): CC(C)Cc1c2[nH]c3ccccc3nc-2c2c(c1=O)CCCC2
- MIC [1]: > 327 µM
- IC50 [2]: > 81.6 µM

Structure (SMILES): CC(C)CC1=C(OC2(CC(C)C)C(=O)c3ccccc3-c3nc4ccccc4nc32)C(=O)c2ccccc2C1=O (centres undefined)
- MIC [1]: > 188 µM
- IC50 [2]: > 47.1 µM

Structure (SMILES): CC(C)CC1=C(OC2(CC(C)C)C(=O)C3=C(CCCC3)c3nc4ccccc4nc32)C(=O)C2=C(CCCC2)C1=O (centres undefined)
- MIC [1]: 92.8 µM (≈ 50 µg/mL)
- IC50 [2]: > 46.4 µM

Structure (SMILES): C=CCC1=C(O)C(=O)c2ccccc2C1=O
- MIC [1]: 467 µM (≈ 100 µg/mL)
- IC50 [2]: > 117 µM

Structure (SMILES): C=CCc1c2[nH]c3ccccc3nc-2c2ccccc2c1=O
- MIC [1]: 87.4 µM (≈ 25 µg/mL)
- IC50 [2]: 64.3 µM

Structure (SMILES): CCCc1c2[nH]c3ccccc3nc-2c2c(c1=O)CCCC2
- IC50 [2]: > 85.5 µM

Structure (SMILES): C=CCC1=C(OC2(CC=C)C(=O)c3ccccc3-c3nc4ccccc4nc32)C(=O)c2ccccc2C1=O (centres undefined)
- MIC [1]: > 201 µM
- IC50 [2]: > 50.1 µM

Structure (SMILES): CCCC1=C(OC2(CCC)C(=O)c3ccccc3-c3nc4ccccc4nc32)C(=O)c2ccccc2C1=O (centres undefined)
- MIC [1]: > 199 µM
- IC50 [2]: > 49.7 µM

Structure (SMILES): CCCC1=C(OC2(CCC)C(=O)C3=C(CCCC3)c3nc4ccccc4nc32)C(=O)C2=C(CCCC2)C1=O (centres undefined)
- MIC [1]: > 196 µM
- IC50 [2]: > 49 µM

Structure (SMILES): CC(C)CCC1=C(O)C(=O)C2=C(CCCC2)C1=O
- MIC [1]: 101 µM (≈ 25 µg/mL)
- IC50 [2]: 81.3 µM

Structure (SMILES): CC(C)=CC1=C(O)C(=O)c2ccccc2C1=O
- MIC [1]: 219 µM (≈ 50.1 µg/mL)
- IC50 [2]: > 110 µM

Structure (SMILES): NNC(=O)c1ccncc1 [ISONIAZID]
- MIC [1]: 0.145 µM (≈ 0.0199 µg/mL)

Structure (SMILES): CC(C)=CCC1=C(O)C(=O)c2ccccc2C1=O [LAPACHOL]
- MIC [1]: 207 µM (≈ 50.1 µg/mL)
- IC50 [2]: > 103 µM

Structure (SMILES): CO[C@H]1/C=C/O[C@@]2(C)Oc3c(C)c(O)c4c(O)c(c(/C=N/N5CCN(C)CC5)c(O)c4c3C2=O)NC(=O)/C(C)=C\C=C\[C@H](C)[C@H](O)[C@@H](C)[C@@H](O)[C@@H](C)[C@H](OC(C)=O)[C@@H]1C [RIFAMPIN]
- MIC [1]: 0.12 µM (≈ 0.0988 µg/mL)

— ChEMBL document CHEMBL1828530, “Quinonoid and phenazine compounds: synthesis and evaluation against H37Rv, rifampicin and isoniazid-resistance strains of Mycobacterium tuberculosis” (Eur J Med Chem, 2011)
